This note sets out measurements from ChEMBL document CHEMBL1140064, “Anxiolytic-like effects of N,N-dialkyl-2-phenylindol-3-ylglyoxylamides by modulation of translocator protein promoting neurosteroid biosynthesis” (J Med Chem, 2008).

One assay addresses Translocator protein (Rattus norvegicus, UniProt P16257). In words: Displacement of [3H]PK11195 from translocator protein in rat kidney mitochondrial membrane. The class given is cell membranes.
For a further assay, the system named is C6. In words: Induction of pregnenolone biosynthesis in rat C6 cells assessed as increase in pregnenolone level at 40 uM after 2 hrs by ELISA relative to control. The class given is functional. In outline: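 Rat C6 glioma cells grown in DMEM with 10% FBS, 2 mM L-glutamine, penicillin/streptomycin, seeded ~10 000 cells/well. Exposed to compound at 40 µM for 2 h at 37 °C, with DMSO/ethanol ≤0.5% (v/v) kept constant. Pregnenolone secreted into the medium measured by competitive ELISA; mean ± SEM of at least three determinations.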

Assay [1] deals with Rattus norvegicus. In words: Anxiolytic activity in Sprague-Dawley rat assessed as increase in total number of open arm entries at 30 mg/kg, ip by plus-maze test. Type of assay: functional. Conditions: route intraperitoneal. In a few lines:
(§1)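 Male Sprague-Dawley rats (180-200 g), group-housed 6/cage at 24 ± 1 °C, 12 h light/dark, free food and water except during testing. Dosed ip. Elevated four-arm maze (two open, two enclosed arms); entries into and time in open arms, and total arm entries, scored over a 5 min session versus vehicle-treated controls.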

For assay [2], the system named is Rattus norvegicus. The assay can be described thus: Anxiolytic activity in Sprague-Dawley rat assessed as reduction of total number of open arm entries at 50 mg/kg, ip after 5 mins by plus-maze test. The class given is functional. The note with it: route intraperitoneal. In outline:
as §1

Each structure is given as a SMILES string. pKi: −log10 of the molar value.

Translocator protein, sequence (P16257 whole entry, looked up): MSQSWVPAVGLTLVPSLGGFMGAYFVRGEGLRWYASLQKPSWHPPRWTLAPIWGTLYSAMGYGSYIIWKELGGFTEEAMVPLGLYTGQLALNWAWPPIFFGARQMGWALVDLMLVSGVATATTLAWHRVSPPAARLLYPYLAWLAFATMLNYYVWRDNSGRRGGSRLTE

On to `CCCN(CCC)C(=O)C(=O)c1c(-c2ccccc2)[nH]c2ccc(F)cc12`, for which the negative logarithm of the Ki (pKi) at Translocator protein was 8.57. The Activity with C6 is recorded as 66%.

Consider `CCCCN(CCCC)C(=O)C(=O)c1c(-c2ccc(C(F)(F)F)cc2)[nH]c2ccccc12`, for which, at Translocator protein, the pKi was 8.94. Further, the Activity with C6 was 60%.

On Translocator protein, `CCCCCCN(CCCCCC)C(=O)C(=O)c1c(-c2ccc(C(F)(F)F)cc2)[nH]c2ccccc12` gave a negative-log Ki (pKi) of 9.00. Further, the Activity in the assay with C6 is 85%.

For `CCCCCCN(CCCCCC)C(=O)C(=O)c1c(-c2ccc([N+](=O)[O-])cc2)[nH]c2ccccc12`, the pKi on Translocator protein was 9.64. Besides, in the assay on C6, the Activity was determined as 88%.

`CCCCN(CCCC)C(=O)C(=O)c1c(-c2ccc([N+](=O)[O-])cc2)[nH]c2ccccc12` had a pKi on Translocator protein of 9.57. For the same molecule, the Activity with C6 was 64%.

For the molecule `CCCN(CCC)C(=O)C(=O)c1c(-c2ccccc2)[nH]c2ccc(OC)cc12`, at Translocator protein, the pKi was 6.48. Besides, in the assay with C6, the Activity was found to be 45%.

At Translocator protein, `CCCN(CCC)C(=O)C(=O)c1c(-c2ccccc2)[nH]c2ccc([N+](=O)[O-])cc12` gave a pKi of 7.69. In the assay on C6, the Activity is listed as 91%.

As to `CCCCN(CCCC)C(=O)C(=O)c1c(-c2ccccc2)[nH]c2ccc(OC)cc12`, at Translocator protein, the negative-log Ki (pKi) was 7.19. For the same molecule, the Activity in the assay on C6 is 36%.

Regarding `CCCCCCN(CCCCCC)C(=O)C(=O)c1c(-c2ccccc2)[nH]c2ccc(OC)cc12`, the pKi at Translocator protein was 7.45. In the assay on C6, the Activity is on record as 87%.

For the molecule `CCCCCCN(CCCCCC)C(=O)C(=O)c1c(-c2ccc(F)cc2)[nH]c2ccc(Cl)cc12`, the negative logarithm of the Ki (pKi) at Translocator protein was 8.11. Also, the Activity in the assay with C6 amounted to 135%; in the assay with Rattus norvegicus [1], 9.8; in the assay with Rattus norvegicus [2] it was 2.

Molecule `CCCCCCN(CCCCCC)C(=O)C(=O)c1c(-c2ccccc2)[nH]c2ccc([N+](=O)[O-])cc12` gave a pKi at Translocator protein of 7.52. The Activity with C6 is on record as 115%.

In turn, `CCCCN(CCCC)C(=O)C(=O)c1c(-c2ccccc2)[nH]c2ccc([N+](=O)[O-])cc12` showed a pKi at Translocator protein of 7.67. In addition, the Activity in the assay on C6 was determined as 102%.

In turn, `CCCCN(CCCC)C(=O)C(=O)c1c(-c2ccccc2)[nH]c2ccc(F)cc12` had a negative-log Ki (pKi) at Translocator protein of 8.40. Further, the Activity with C6 is on record as 88%.

On Translocator protein, `CCCN(CCC)C(=O)C(=O)c1c(-c2ccc(C(F)(F)F)cc2)[nH]c2ccccc12` showed a negative logarithm of the Ki (pKi) of 8.77. The Activity in the assay on C6 is listed as 66%.
